Measurements taken from ChEMBL document CHEMBL4052830, “Dual Nicotinic Acetylcholine Receptor α4β2 Antagonists/α7 Agonists: Synthesis, Docking Studies, and Pharmacological Evaluation of Tetrahydroisoquinolines and Tetrahydroisoquinolinium Salts” (J Med Chem, 2018).
Activity calls are given as the source filed them. The calls are words filed in the database; no cut-off is given here.

What was measured:
[1] = molecular target: T1, Neuronal acetylcholine receptor; alpha3/beta4 (Rattus norvegicus, UniProt P04757+P12392); test: Antagonist activity at rat alpha3beta4 nAChR expressed in HEK293 cells assessed as inhibition of (S)-nicotine-induced […] response measured up to 90 secs by FMP assay; type: cell-based
Method in brief: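 Rat α3β4 nAChR in stably expressing HEK293 cells, FLIPR Membrane Potential Blue assay. Antagonist mode against (S)-nicotine at EC70–EC90. IC50 derived from concentration-inhibition curves. Means of 3–5 experiments in duplicate.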

Mus musculus [2] = test: Anti-depressant like activity in sc dosed mouse assessed as increase in swimming activity administered 15 mins prior to testing by forced swim test; type: functional, organism-based
Method in brief: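 Mouse forced swim test, n = 9–10 per group, doses 1, 3 and 10 mg/kg. Each mouse was placed in a 16 cm diameter beaker with 20 cm of water at 23.5–24.5 °C for 6 min. Camera-tracked total swim distance was scored after the first minute. Analysed by one-way ANCOVA with planned pairwise comparisons.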

[3] = molecular target: T2, Neuronal acetylcholine receptor subunit alpha-7 (Homo sapiens, UniProt P36544); test: Agonist activity at human alpha7 nAChR expressed in HEK293 cells co-expressing Ric-3/NACHO assessed as induction of calcium mobilization at 10 uM measured up to 90 secs in presence of PNU-120596 by FLIPR assay; type: cell-based
[4] = molecular target: T1, Neuronal acetylcholine receptor; alpha3/beta4; test: Displacement of [3H]epibatidine from rat alpha3beta4 nAChR expressed in HEK293 cell membranes after 4 hrs by scintillation counting method
Method in brief: (§1)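 Membranes from HEK293 lines stably expressing α3β4, α4β4 or α4β2 nAChR, [3H]epibatidine competition binding. Ki came from concentration-inhibition curves. Means of 3–5 experiments in duplicate.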

[5] = molecular target: Neuronal acetylcholine receptor; alpha4/beta4 (Rattus norvegicus, UniProt P09483+P12392); test: Displacement of [3H]epibatidine from rat alpha4beta4 nAChR expressed in HEK293 cell membranes after 4 hrs by scintillation counting method; method in brief: as §1
[6] = molecular target: Nicotinic acetylcholine receptor alpha-4/beta-2 (Mus musculus, UniProt Q8R493+Q9ERK7); test: Antagonist activity at mouse alpha4beta2 nAChR expressed in HEK293 cells assessed as inhibition of (S)-nicotine-induced […] response measured up to 90 secs by FMP assay; type: cell-based
Method in brief: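 Mouse α4β2 nAChR in stably expressing HEK293T cells, FLIPR Membrane Potential Blue assay. IC50 came from concentration-inhibition curves. Means of 3–5 experiments in duplicate.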

[7] = molecular target: Neuronal acetylcholine receptor; alpha4/beta2 (Rattus norvegicus, UniProt P09483+P12390); test: Displacement of [3H]epibatidine from rat alpha4beta2 nAChR expressed in HEK293 cell membranes after 4 hrs by scintillation counting method; method in brief: as §1
[8] = Selectivity ratio of IC50 for rat alpha3beta4 nAChR to IC50 for mouse alpha4beta2 nAChR
Mus musculus [9] = test: Anti-depressant like activity in mouse assessed as increase in swimming activity at 10 mg/kg, sc administered 15 mins prior to testing by forced swim test; type: functional, organism-based
Method in brief: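 Mice (n = 9–10) placed singly in a 16 cm beaker filled with water to 20 cm at 23.5–24.5 °C. Total swim distance over the 6 min test was recorded by overhead camera. Analysed by one-way ANCOVA, then planned pairwise comparisons of predicted means.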

[10] = molecular target: T2, Neuronal acetylcholine receptor subunit alpha-7; test: Agonist activity at human alpha7 nAChR expressed in HEK293 cells co-expressing Ric-3/NACHO assessed as induction of calcium mobilization measured up to 90 secs in presence of PNU-120596 by FLIPR assay; type: cell-based
Method in brief: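 Human α7 nAChR stably co-expressed with Ric-3 and NACHO in HEK293 cells, Ca2+/Fluo-4 fluorescence assay. Assay buffer held 3 μM PNU-120596 (α7 PAM) to slow desensitization. Agonist concentration-response curves gave EC50 and Rmax. Means of 3–5 experiments run in duplicate.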

[11] = molecular target: Neuronal acetylcholine receptor; alpha4/beta4 (Rattus norvegicus) (UniProt P09483+P12392); test: Potency index, ratio of DHbetaE Ki to test compound Ki for rat alpha4beta4 nAChR; type: protein-complex assay
[12] = molecular target: Neuronal acetylcholine receptor; alpha3/beta4 (Rattus norvegicus) (UniProt P04757+P12392); test: Potency index, ratio of DHbetaE Ki to test compound Ki for rat alpha3beta4 nAChR; type: protein-complex assay
[13] = molecular target: Neuronal acetylcholine receptor; alpha4/beta2 (Rattus norvegicus) (UniProt P09483+P12390); test: Potency index, ratio of DHbetaE Ki to test compound Ki for rat alpha4beta2 nAChR; type: protein-complex assay
[14] = molecular target: T2, Neuronal acetylcholine receptor subunit alpha-7; test: Agonist activity at human alpha7 nAChR expressed in HEK293 cells co-expressing Ric-3/NACHO assessed as induction of calcium mobilization at >= 10 uM measured up to 90 secs in presence of PNU-120596 by FLIPR assay; type: cell-based
[15] = molecular target: T2, Neuronal acetylcholine receptor subunit alpha-7; test: Agonist activity at human alpha7 nAChR expressed in HEK293 cells co-expressing Ric-3/NACHO assessed as induction of calcium mobilization at 1 to 3 uM measured up to 90 secs in presence of PNU-120596 by FLIPR assay; type: cell-based
[16] = molecular target: T2, Neuronal acetylcholine receptor subunit alpha-7; test: Agonist activity at human alpha7 nAChR expressed in HEK293 cells co-expressing Ric-3/NACHO assessed as induction of calcium mobilization at 0.3 to 3 uM measured up to 90 secs in presence of PNU-120596 by FLIPR assay; type: cell-based
[17] = molecular target: Neuronal acetylcholine receptor; alpha4/beta2 (Homo sapiens, UniProt P17787+P43681); test: Displacement of [3H]cytisine from human alpha4beta2 nAChR expressed in human SH-EP1 cell membranes after 75 mins by liquid scintillation spectrometry
Chain of Neuronal acetylcholine receptor; alpha4/beta2 (Homo sapiens, UniProt P17787+P43681) (P17787 whole entry): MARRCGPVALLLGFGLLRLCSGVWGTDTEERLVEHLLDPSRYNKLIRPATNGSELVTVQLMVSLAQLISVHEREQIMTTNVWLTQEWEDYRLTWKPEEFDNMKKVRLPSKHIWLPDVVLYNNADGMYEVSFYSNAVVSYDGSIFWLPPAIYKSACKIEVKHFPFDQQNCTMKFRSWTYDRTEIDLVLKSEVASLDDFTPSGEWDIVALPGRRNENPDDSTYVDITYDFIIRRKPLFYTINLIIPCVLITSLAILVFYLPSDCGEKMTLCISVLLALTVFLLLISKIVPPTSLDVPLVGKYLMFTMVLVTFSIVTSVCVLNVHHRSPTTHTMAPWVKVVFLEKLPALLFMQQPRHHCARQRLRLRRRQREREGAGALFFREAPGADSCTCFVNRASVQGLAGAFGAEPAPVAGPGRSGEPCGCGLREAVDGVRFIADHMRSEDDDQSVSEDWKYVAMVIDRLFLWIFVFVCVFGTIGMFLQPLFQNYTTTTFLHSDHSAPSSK
Chain of Neuronal acetylcholine receptor; alpha4/beta2 (Homo sapiens, UniProt P17787+P43681) (P43681 whole entry): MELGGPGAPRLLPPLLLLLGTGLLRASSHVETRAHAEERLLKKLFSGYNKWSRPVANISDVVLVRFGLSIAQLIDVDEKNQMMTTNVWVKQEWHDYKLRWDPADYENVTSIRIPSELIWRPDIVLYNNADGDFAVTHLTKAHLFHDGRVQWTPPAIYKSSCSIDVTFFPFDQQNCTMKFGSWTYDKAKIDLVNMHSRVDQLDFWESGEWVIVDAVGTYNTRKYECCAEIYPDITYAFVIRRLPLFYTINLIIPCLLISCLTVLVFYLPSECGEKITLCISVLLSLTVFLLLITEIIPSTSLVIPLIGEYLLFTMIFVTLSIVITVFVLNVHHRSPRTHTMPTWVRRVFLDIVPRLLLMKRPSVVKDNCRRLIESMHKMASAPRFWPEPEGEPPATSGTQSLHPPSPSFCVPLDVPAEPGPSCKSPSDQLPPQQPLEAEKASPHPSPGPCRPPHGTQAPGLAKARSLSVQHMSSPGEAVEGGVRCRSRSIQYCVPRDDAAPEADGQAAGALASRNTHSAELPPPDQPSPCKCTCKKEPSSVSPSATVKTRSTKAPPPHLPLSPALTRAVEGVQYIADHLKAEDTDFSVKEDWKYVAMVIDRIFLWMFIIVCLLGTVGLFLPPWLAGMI

T1 sequence (P04757 whole entry): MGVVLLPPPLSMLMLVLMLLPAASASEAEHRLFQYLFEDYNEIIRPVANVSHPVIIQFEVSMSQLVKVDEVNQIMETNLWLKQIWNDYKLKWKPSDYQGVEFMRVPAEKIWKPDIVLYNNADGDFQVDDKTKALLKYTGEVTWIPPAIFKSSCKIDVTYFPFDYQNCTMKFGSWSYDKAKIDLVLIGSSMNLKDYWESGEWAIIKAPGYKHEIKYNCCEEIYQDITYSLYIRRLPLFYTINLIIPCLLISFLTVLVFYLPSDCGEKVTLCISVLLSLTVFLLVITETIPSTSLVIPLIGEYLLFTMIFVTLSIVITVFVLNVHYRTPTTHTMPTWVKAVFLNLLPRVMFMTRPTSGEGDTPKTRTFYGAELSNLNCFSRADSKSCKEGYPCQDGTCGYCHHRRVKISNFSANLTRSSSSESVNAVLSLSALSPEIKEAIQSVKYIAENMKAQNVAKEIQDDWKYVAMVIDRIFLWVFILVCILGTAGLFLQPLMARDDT
T1 sequence (P12392 whole entry): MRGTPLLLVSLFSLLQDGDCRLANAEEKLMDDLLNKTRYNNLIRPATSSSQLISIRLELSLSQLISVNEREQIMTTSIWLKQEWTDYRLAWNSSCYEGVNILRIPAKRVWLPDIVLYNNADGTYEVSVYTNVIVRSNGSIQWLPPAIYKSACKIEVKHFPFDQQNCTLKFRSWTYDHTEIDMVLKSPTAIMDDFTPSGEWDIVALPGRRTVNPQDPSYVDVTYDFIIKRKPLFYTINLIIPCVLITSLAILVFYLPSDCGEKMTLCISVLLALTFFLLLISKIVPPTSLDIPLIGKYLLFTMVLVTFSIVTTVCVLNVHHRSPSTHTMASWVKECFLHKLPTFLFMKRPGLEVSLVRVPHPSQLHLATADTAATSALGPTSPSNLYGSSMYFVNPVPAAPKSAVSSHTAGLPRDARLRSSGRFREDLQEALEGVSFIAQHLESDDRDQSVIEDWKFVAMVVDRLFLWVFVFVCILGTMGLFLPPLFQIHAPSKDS
Chain of Nicotinic acetylcholine receptor alpha-4/beta-2 (Q9ERK7 whole entry): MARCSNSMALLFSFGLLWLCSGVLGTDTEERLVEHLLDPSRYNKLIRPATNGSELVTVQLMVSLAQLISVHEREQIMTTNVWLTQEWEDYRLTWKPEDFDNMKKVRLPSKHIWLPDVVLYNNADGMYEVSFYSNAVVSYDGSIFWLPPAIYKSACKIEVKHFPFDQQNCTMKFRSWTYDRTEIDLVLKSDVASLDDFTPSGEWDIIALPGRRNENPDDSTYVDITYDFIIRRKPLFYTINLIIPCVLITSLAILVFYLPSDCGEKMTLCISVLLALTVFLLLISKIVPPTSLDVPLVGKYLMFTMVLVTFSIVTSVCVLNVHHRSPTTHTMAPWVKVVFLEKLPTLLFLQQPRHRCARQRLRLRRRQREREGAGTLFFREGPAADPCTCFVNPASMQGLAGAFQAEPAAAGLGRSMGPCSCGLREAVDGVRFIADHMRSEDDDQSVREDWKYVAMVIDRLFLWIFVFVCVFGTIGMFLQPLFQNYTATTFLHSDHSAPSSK
Chain of Nicotinic acetylcholine receptor alpha-4/beta-2 (Q8R493 whole entry): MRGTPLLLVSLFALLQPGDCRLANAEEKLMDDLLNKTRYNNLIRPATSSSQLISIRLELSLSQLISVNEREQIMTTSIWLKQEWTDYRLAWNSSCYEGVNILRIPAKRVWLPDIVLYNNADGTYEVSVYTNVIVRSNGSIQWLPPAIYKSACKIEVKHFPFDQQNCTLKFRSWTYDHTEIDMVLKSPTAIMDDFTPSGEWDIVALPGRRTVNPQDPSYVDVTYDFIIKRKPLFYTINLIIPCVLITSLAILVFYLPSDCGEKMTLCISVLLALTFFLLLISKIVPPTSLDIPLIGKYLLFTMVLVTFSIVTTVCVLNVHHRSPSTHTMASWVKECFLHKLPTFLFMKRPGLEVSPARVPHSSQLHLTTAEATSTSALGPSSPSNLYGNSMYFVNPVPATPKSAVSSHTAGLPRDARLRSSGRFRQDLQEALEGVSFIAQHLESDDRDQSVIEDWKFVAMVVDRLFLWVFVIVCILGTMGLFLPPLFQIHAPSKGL
Chain of Neuronal acetylcholine receptor; alpha4/beta4 (P09483 whole entry): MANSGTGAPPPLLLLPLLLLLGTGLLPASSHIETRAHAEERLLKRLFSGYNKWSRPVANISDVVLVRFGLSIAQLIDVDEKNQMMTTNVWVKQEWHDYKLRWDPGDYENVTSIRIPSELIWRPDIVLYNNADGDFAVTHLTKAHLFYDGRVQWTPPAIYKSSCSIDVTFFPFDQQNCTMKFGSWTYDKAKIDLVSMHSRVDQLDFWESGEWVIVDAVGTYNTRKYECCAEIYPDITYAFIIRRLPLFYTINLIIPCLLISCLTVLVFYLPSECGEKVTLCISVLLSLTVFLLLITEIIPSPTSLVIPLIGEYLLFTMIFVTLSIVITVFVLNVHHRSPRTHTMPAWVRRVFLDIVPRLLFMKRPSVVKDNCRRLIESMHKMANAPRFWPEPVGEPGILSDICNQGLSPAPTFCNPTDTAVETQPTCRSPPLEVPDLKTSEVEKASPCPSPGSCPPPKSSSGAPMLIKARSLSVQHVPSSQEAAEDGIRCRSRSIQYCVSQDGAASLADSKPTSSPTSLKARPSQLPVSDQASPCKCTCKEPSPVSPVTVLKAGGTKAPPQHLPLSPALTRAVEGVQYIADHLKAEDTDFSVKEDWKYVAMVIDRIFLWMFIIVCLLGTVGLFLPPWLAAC
Chain of Neuronal acetylcholine receptor; alpha4/beta4 (P12392 whole entry): as the sequence (P12392 whole entry) above
Chain of Neuronal acetylcholine receptor; alpha4/beta2 (Rattus norvegicus, UniProt P09483+P12390) (P09483 whole entry): as the sequence (P09483 whole entry) above
Chain of Neuronal acetylcholine receptor; alpha4/beta2 (Rattus norvegicus, UniProt P09483+P12390) (P12390 whole entry): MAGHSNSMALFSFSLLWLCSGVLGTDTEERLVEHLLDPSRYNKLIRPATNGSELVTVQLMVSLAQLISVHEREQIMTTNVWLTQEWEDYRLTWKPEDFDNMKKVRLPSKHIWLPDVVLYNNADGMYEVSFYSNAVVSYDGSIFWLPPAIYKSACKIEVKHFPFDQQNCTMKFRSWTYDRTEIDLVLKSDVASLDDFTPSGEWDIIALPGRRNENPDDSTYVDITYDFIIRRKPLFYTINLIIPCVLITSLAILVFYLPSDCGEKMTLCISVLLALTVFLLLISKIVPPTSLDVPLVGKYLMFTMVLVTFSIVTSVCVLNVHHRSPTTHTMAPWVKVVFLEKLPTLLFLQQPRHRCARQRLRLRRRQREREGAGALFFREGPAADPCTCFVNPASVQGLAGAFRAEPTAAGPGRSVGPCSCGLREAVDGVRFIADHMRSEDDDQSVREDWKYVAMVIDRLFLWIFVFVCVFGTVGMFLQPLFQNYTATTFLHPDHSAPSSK
T2 sequence (P36544 whole entry): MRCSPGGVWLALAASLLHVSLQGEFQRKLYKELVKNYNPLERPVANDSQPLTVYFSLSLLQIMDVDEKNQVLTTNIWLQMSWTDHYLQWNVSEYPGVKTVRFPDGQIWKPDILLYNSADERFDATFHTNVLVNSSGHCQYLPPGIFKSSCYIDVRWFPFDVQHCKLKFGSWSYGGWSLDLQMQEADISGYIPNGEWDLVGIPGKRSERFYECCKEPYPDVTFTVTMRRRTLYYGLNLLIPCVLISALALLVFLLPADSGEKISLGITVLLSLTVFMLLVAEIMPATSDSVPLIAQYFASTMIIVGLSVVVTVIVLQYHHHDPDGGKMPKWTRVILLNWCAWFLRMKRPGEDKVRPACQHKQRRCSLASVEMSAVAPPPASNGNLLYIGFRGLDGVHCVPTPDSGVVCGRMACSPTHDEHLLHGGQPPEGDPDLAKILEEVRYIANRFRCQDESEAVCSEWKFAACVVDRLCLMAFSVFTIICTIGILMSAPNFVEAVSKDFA

Row | SMILES | IC50 [1] [µM] | Activity (Mus musculus [2]) | Activity [3] | Ki [4] [µM] | Ki [5] [µM] | IC50 [6] [µM] | Ki [7] [µM] | Ratio IC50 [8] | Activity (Mus musculus [9]) | EC50 [10] [µM] | Ratio Ki [11] | Ratio Ki [12] | Ratio Ki [13] | Activity [14] | Activity [15] | Activity [16] | Ki [17] [µM]
1 | c1c2c(cc3c1OCO3)[C@H]1CCCN1CC2 | > 100 | Dose-dependent effect | Active | 100 | 6.6 | 1.3 | 0.17 | – | – | – | – | – | – | – | – | – | –
2 | C[N+]12CCC[C@@H]1c1cc3c(cc1CC2)OCO3 (stereo partly drawn) | 50 | – | – | 11 | 2.7 | 0.22 | 0.045 | 230 | Active | 1.6 | 10 | 10 | 10 | – | – | – | –
3 | COc1cc2c(cc1OCc1ccccc1)CC[N+](C)(C)C2 | > 300 | – | – | 30 | 50 | 7.2 | 0.47 | – | – | – | – | – | – | inactive | Dose-dependent effect | Dose-dependent effect | –
4 | COc1ccc(CC2c3cc(OC)c(OC)cc3CC[N+]2(C)C)cc1OC (stereo not drawn) | > 100 | – | Active | > 100 | > 100 | > 100 | > 100 | – | – | – | – | – | – | – | – | – | –
5 | COc1cc2c(cc1O)CCN1CC=C3C=C[C@H](OC)C[C@]321 [ERYSODINE] | – | – | – | – | – | – | – | – | – | – | – | – | – | – | – | – | 0.05
